A selection: hits, their analogues and other compounds. The true share with any hit is near 1.5%.
APJ antag = antagonists of human APJ apelin receptor; AID 2521; CHO-K1 APJ beta-arrestin complementation, luminescence; inhibition, % at 20 µM; 0.32% of 330,000 active; P35414;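 active = inhibition above about 40% at 20 µM, limit read from the data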;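 also: cells challenged with 10 nM apelin-13 agonist together with compound; plate controls were apelin-13 plus DMSO wells for no effect and DMSO wells lacking apelin-13 for full effect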
Target sequence (P35414 whole entry, looked up): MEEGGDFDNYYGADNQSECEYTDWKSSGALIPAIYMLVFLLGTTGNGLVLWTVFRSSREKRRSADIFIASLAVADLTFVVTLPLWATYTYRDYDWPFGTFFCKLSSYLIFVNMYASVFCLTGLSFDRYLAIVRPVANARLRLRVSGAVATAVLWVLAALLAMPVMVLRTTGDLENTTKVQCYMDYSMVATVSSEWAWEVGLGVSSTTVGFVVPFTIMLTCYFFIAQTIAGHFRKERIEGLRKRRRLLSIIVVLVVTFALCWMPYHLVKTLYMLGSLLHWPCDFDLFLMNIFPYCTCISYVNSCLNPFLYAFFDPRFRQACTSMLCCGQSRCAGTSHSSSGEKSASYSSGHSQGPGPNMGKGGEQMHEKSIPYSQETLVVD
CCR6 antagonist = antagonists of human CCR6 receptor; CHO-K1 CCR6 PathHunter beta-arrestin, luminescence, CCL20-stimulated; inhibition, % at 20 µM; 0.49% of 340,000 active; AID 493098;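 active = compounds whose inhibition of the agonist-driven luminescence signal at 20 µM reaches about 50%, limit read from the data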;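 also: cells stimulated with CCL20 at 14 nM final; plate controls were DMSO with CCL20 for no effect and DMSO without agonist for full effect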
EBI2 block = antagonists of human EBI2 receptor; P32249; EBI2 beta-arrestin recruitment, luminescence, 7a,25-OHC stimulated; inhibition, % at 5 µM; 0.81% of 360,000 active; in the data active = inhibition above about 38%;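 also: enzyme fragment complementation signal reports receptor beta-arrestin coupling in cells; 0% = agonist plus DMSO wells and 100% = wells without agonist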
APJ agonist = agonists of human APJ apelin receptor; P35414; CHO-K1 APJ PathHunter beta-arrestin, luminescence; 0% DMSO wells, 100% apelin; activation, % at 20 µM; 0.11% of 330,000 active; AID 2520;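 active = activation more than six SD over the plate average, tested at 20 µM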;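 also: 0% = DMSO alone and 100% = apelin-13 at 10 nM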
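Assay system: CHO-K1 cells stably expressing ProLink-tagged human APJ and arrestin–beta-gal acceptor. Compound dosing: 20 µM single point, 1% DMSO. Times: 16-18 h seeding, 90 min dark compound exposure, 60 min detection. Detection: beta-gal luminescence. Evaluation: APJ–arrestin association signal. Controls: negative DMSO alone, positive Apelin-13 at 10 nM.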
CXCR6 inh = blocks human CXCR6 beta-arrestin recruitment. CHO-K1 PathHunter CXCR6 beta-arrestin, luminescence. O00574. AID 602244. inhibition, % at 20 µM. 0.36% of 360,000 active; in the data active = inhibition above about 34%, passing the limit was not always enough;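 also: antagonist mode with CXCL16 agonist at 10 nM final; 0% = 10 nM CXCL16 with DMSO and 100% = unstimulated wells without agonist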
APJ ag conf = APJ receptor agonism confirmation; 10% of 310 active; shares compounds with APJ agonist; AID 2764; CHO-K1 APJ PathHunter beta-arrestin, luminescence; activation, % at 20 µM;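 active = activation above 40%, taking the highest of four retests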;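 also: plate controls were DMSO wells for no effect and apelin-13 at 10 nM for full effect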
* marks the source's active call; other numbers are inactive results; x = not tested or not shown.

SMILES	APJ antag	CCR6 antagonist	EBI2 block	APJ agonist	CXCR6 inh	APJ ag conf
COC1=C(Br)C(=O)c2nc(C)ccc2C1=O	x	x	-20.6	x	43.5*	x
Cc1ccccc1NS(=O)(=O)c1cccc(-c2nnc(-c3ccccc3)o2)c1	3.4	10.8	4.6	-3.6	10.0	x
CC1=NOC(=O)/C1=C\c1ccc(-c2cccc(Cl)c2)o1	-23.8	x	-8.7	15.1*	95.8*	15.9
O=C(NC(Cc1ccccc1)C(=O)N1CCN(S(=O)(=O)c2ccccc2F)CC1)c1ccccc1 (stereo unspecified)	6.9	-0.4	3.8	26.1*	0.5	9.4
O=C(C[C@H]1C/C=C\CC[C@H](Cc2ccc(F)cc2)C(=O)O[C@H](c2ccccc2)CNC1=O)N[C@H](CO)Cc1ccccc1	-3.2	-6.3	-5.5	-1.8	-0.7	x
O=C(O)CN1C(=O)C=CC1=O	x	x	5.3	x	-15.6	x
COc1ccc([C@H]2CC(=O)C=C(c3ccc(O)cc3)C2)cc1OC	4.8	4.9	17.8	-3.2	0.6	x
COc1ccc(/C=C2\SC(=S)N(Cc3cccnc3)C2=O)cc1C	-38.4	3.3	12.7	-2.1	4.1	x
Cc1cc(NCCCn2ccnc2)n2ncc(-c3ccc(Cl)cc3)c2n1	-10.7	-3.9	45.4*	2.1	-6.5	x
CCC(=O)N1CCC2(CC1)Oc1ccc(Cl)cc1C(=O)C21CC(c2ccccc2)=NO1 (stereo unspecified)	-2.5	10.8	13.3	3.9	7.9	x
C=CCNC(=S)Nc1cc(S(=O)(=O)N2CCOCC2)ccc1-n1cncn1	9.2	25.6	-1.5	-0.3	12.9	x
CN(C)CCCN(C(=O)c1ccc([N+](=O)[O-])s1)c1nc2cc3c(cc2s1)OCCO3	-145.1	-9.0	-13.5	130.6*	-9.9	37.9
Cc1ccc(C)c2[nH]c(=O)c(CCNC(=O)c3cc4ccccc4o3)cc12	-16.4	-9.0	9.1	12.5*	-8.1	18.1
Cc1cc(C)nc(/N=C(\N)Nc2ccc(OCCC(C)C)cc2)n1	-3.5	-1.2	-19.3	16.1*	-3.4	7.0
COC(=O)C[C@H]1CC[C@H](NC(=O)c2ccc(F)cc2)[C@@H](CO)O1	x	x	-4.1	x	x	x
COC(=O)c1cnc(Oc2ccc(NC(=O)NC(=O)c3ccccc3Cl)cc2)cc1C(F)(F)F	-15.1	6.5	-18.1	19.6*	-7.2	16.6
Cc1ccc(C2C(C#N)=C(N)Oc3nc(-c4ccccc4)[nH]c32)o1 (stereo unspecified)	-0.7	-17.9	-18.7	29.7*	-8.9	14.9
O=C(NNC(=O)C12CC3CC(CC(C3)C1)C2)c1cnccn1	2.7	10.0	4.0	-1.2	13.2	x
N=c1c(C(=O)NC2CCCCC2)cc2c(=O)n3ccccc3nc2n1CCc1ccccc1	-7.7	18.6	10.1	19.7*	2.1	-2.2
O=C(OCC(=O)c1ccccc1Br)c1ccccn1	2.2	-5.2	-20.2	-5.4	1.5	x
CCN1CCN(CCNC(=O)c2cc(Cl)c(NC(=O)C3=C(C)OCCS3)cc2OC)CC1	-13.4	-6.6	7.0	23.9*	5.1	2.3
CC(C)(C)NC(=O)C(C1CC1)n1c(=O)c(-c2ccccc2)nc2ccccc21 (stereo unspecified)	x	x	5.6	x	x	x
CCSc1ccc(-c2cc(NC=O)c3ncc(-c4cccc(C(=O)NCCN(C)C)c4)n3c2)cc1	x	x	-2.4	x	0.0	x
N/C(=N\OC(=O)c1ccc(Br)cc1)c1ccncc1	-24.4	-14.5	-11.4	12.3*	-13.1	26.4
O=C1C=C(c2ccc(Cl)c(C(F)(F)F)c2)C[C@@H](c2ccc(F)cc2)C1	3.4	16.1	19.0	-2.7	-6.6	x
Cc1cc(C)n(-c2nc(N(c3ccccc3)c3ccccc3)nc(-n3nc(C)cc3C)n2)n1	-13.9	17.2	-86.5	36.0*	31.9	13.9
C=C1CCN([C@@H](CC(C)C)C(=O)O)S(=O)(=O)c2ccccc21	2.5	-4.9	-6.3	45.5*	-2.5	27.9
CCNC(=O)CN1C(=O)NC(Cc2ccccc2)(Cc2ccccc2)C1=O	-4.1	6.5	0.4	0.5	-0.3	x
COc1cc2c(cc1[N+](=O)[O-])-c1ccc([N+](=O)[O-])cc1C2=NNC(N)=S	x	x	-11.1	x	25.2	x

Screening data from PubChem.
